Reference: ChEMBL document CHEMBL5058577, “EUbOPEN Chemogenomics Library 2 (Multiplex)” (2022)

Tested on: Fibroblast
Test: Multiplex assay against human fibroblast
Format: toxicity, cell-based
In short: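 With compound added, live cells were imaged on a CQ1 microscope at 37°C and 5% CO2; staining with Hoechst33342, BioTracker Green Microtubule Cytoskeleton Dye, MitoTracker Red and Annexin V Alexa Fluor 680 had been done at seeding. The CellPathfinder machine-learning gating scheme split cells into Hoechst high-intensity objects or normal cells, normal cells into healthy, pyknosed or fragmented nuclei, and pyknosed cells into mitotic or apoptotic. The tubulin, mitochondrial-mass and membrane-permeability phenotypes are per cents of healthy-nucleus cells.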

[1] = 12 h, 1 µM, compound concentration 1 uM, replicate 1
[2] = 12 h, 1 µM, compound concentration 1 uM, replicate 2
[3] = 12 h, 10 µM, compound concentration 10 uM, replicate 1
[4] = 12 h, 10 µM, compound concentration 10 uM, replicate 2
[5] = 24 h, 1 µM, compound concentration 1 uM, replicate 1
[6] = 24 h, 1 µM, compound concentration 1 uM, replicate 2
[7] = 24 h, 10 µM, compound concentration 10 uM, replicate 1
[8] = 24 h, 10 µM, compound concentration 10 uM, replicate 2
[9] = 48 h, 1 µM, compound concentration 1 uM, replicate 1
[10] = 48 h, 1 µM, compound concentration 1 uM, replicate 2
[11] = 48 h, 10 µM, compound concentration 10 uM, replicate 1
[12] = 48 h, 10 µM, compound concentration 10 uM, replicate 2

C[C@H](N)COC(=O)[C@@H](CCCCN)NC(=O)Cc1c(-c2ccc3ccccc3c2)[nH]c2c1ccc1ccccc12
Population Apoptotic (%) [1]: 32%
Population Fragmented Nuclei (%) [1]: 18%
Population Healthy Nuclei (%) [1]: 65%
Population Hoechst High Intensity Objects (%) [1]: 1%
Population Membrane Permeable-Phenotype (%) [1]: 0%
Population Mitochondria Different-Phenotype (%) [1]: 7%
Population Mitotic Cells (%) [1]: 67%
Population Normal (%) [1]: 98%
Population Pyknosed Nuclei (%) [1]: 15%
Population Tubulin-Different-Phenotype (%) [1]: 32%
Total Cell Count [1]: 179
Population Apoptotic (%) [2]: 50%
Population Fragmented Nuclei (%) [2]: 25%
Population Healthy Nuclei (%) [2]: 51%
Population Hoechst High Intensity Objects (%) [2]: 4%
Population Membrane Permeable-Phenotype (%) [2]: 5%
Population Mitochondria Different-Phenotype (%) [2]: 4%
Population Mitotic Cells (%) [2]: 50%
Population Normal (%) [2]: 95%
Population Pyknosed Nuclei (%) [2]: 23%
Population Tubulin-Different-Phenotype (%) [2]: 36%
Total Cell Count [2]: 170
Population Apoptotic (%) [3]: 43%
Population Fragmented Nuclei (%) [3]: 13%
Population Healthy Nuclei (%) [3]: 69%
Population Hoechst High Intensity Objects (%) [3]: 2%
Population Membrane Permeable-Phenotype (%) [3]: 1%
Population Mitochondria Different-Phenotype (%) [3]: 8%
Population Mitotic Cells (%) [3]: 56%
Population Normal (%) [3]: 97%
Population Pyknosed Nuclei (%) [3]: 16%
Population Tubulin-Different-Phenotype (%) [3]: 33%
Total Cell Count [3]: 183
Population Apoptotic (%) [4]: 62%
Population Fragmented Nuclei (%) [4]: 32%
Population Healthy Nuclei (%) [4]: 50%
Population Hoechst High Intensity Objects (%) [4]: 7%
Population Membrane Permeable-Phenotype (%) [4]: 5%
Population Mitochondria Different-Phenotype (%) [4]: 6%
Population Mitotic Cells (%) [4]: 37%
Population Normal (%) [4]: 92%
Population Pyknosed Nuclei (%) [4]: 17%
Population Tubulin-Different-Phenotype (%) [4]: 47%
Total Cell Count [4]: 167
Population Apoptotic (%) [5]: 53%
Population Fragmented Nuclei (%) [5]: 16%
Population Healthy Nuclei (%) [5]: 66%
Population Hoechst High Intensity Objects (%) [5]: 3%
Population Membrane Permeable-Phenotype (%) [5]: 0%
Population Mitochondria Different-Phenotype (%) [5]: 5%
Population Mitotic Cells (%) [5]: 46%
Population Normal (%) [5]: 96%
Population Pyknosed Nuclei (%) [5]: 17%
Population Tubulin-Different-Phenotype (%) [5]: 30%
Total Cell Count [5]: 179
Population Apoptotic (%) [6]: 29%
Population Fragmented Nuclei (%) [6]: 25%
Population Healthy Nuclei (%) [6]: 54%
Population Hoechst High Intensity Objects (%) [6]: 7%
Population Membrane Permeable-Phenotype (%) [6]: 3%
Population Mitochondria Different-Phenotype (%) [6]: 7%
Population Mitotic Cells (%) [6]: 70%
Population Normal (%) [6]: 92%
Population Pyknosed Nuclei (%) [6]: 20%
Population Tubulin-Different-Phenotype (%) [6]: 39%
Total Cell Count [6]: 162
Population Apoptotic (%) [7]: 63%
Population Fragmented Nuclei (%) [7]: 13%
Population Healthy Nuclei (%) [7]: 74%
Population Hoechst High Intensity Objects (%) [7]: 7%
Population Membrane Permeable-Phenotype (%) [7]: 0%
Population Mitochondria Different-Phenotype (%) [7]: 5%
Population Mitotic Cells (%) [7]: 36%
Population Normal (%) [7]: 92%
Population Pyknosed Nuclei (%) [7]: 11%
Population Tubulin-Different-Phenotype (%) [7]: 31%
Total Cell Count [7]: 171
Population Apoptotic (%) [8]: 50%
Population Fragmented Nuclei (%) [8]: 36%
Population Healthy Nuclei (%) [8]: 50%
Population Hoechst High Intensity Objects (%) [8]: 6%
Population Membrane Permeable-Phenotype (%) [8]: 5%
Population Mitotic Cells (%) [8]: 50%
Population Normal (%) [8]: 93%
Population Pyknosed Nuclei (%) [8]: 13%
Population Tubulin-Different-Phenotype (%) [8]: 54%
Total Cell Count [8]: 159
Population Apoptotic (%) [9]: 72%
Population Fragmented Nuclei (%) [9]: 21%
Population Healthy Nuclei (%) [9]: 65%
Population Hoechst High Intensity Objects (%) [9]: 5%
Population Membrane Permeable-Phenotype (%) [9]: 0%
Population Mitochondria Different-Phenotype (%) [9]: 7%
Population Mitotic Cells (%) [9]: 27%
Population Normal (%) [9]: 94%
Population Pyknosed Nuclei (%) [9]: 12%
Population Tubulin-Different-Phenotype (%) [9]: 26%
Total Cell Count [9]: 186
Population Apoptotic (%) [10]: 51%
Population Fragmented Nuclei (%) [10]: 30%
Population Healthy Nuclei (%) [10]: 50%
Population Hoechst High Intensity Objects (%) [10]: 2%
Population Membrane Permeable-Phenotype (%) [10]: 3%
Population Mitochondria Different-Phenotype (%) [10]: 6%
Population Mitotic Cells (%) [10]: 48%
Population Normal (%) [10]: 97%
Population Pyknosed Nuclei (%) [10]: 18%
Population Tubulin-Different-Phenotype (%) [10]: 39%
Total Cell Count [10]: 169
Population Apoptotic (%) [11]: 46%
Population Fragmented Nuclei (%) [11]: 16%
Population Healthy Nuclei (%) [11]: 68%
Population Hoechst High Intensity Objects (%) [11]: 9%
Population Membrane Permeable-Phenotype (%) [11]: 0%
Population Mitochondria Different-Phenotype (%) [11]: 4%
Population Mitotic Cells (%) [11]: 53%
Population Normal (%) [11]: 90%
Population Pyknosed Nuclei (%) [11]: 15%
Population Tubulin-Different-Phenotype (%) [11]: 35%
Total Cell Count [11]: 185
Population Apoptotic (%) [12]: 55%
Population Fragmented Nuclei (%) [12]: 36%
Population Healthy Nuclei (%) [12]: 52%
Population Hoechst High Intensity Objects (%) [12]: 5%
Population Membrane Permeable-Phenotype (%) [12]: 7%
Population Mitochondria Different-Phenotype (%) [12]: 8%
Population Mitotic Cells (%) [12]: 44%
Population Normal (%) [12]: 94%
Population Pyknosed Nuclei (%) [12]: 11%
Population Tubulin-Different-Phenotype (%) [12]: 54%
Total Cell Count [12]: 166
